Laboratory results published in ChEMBL document CHEMBL3045825, “Synthesis, fungicidal activity, and structure-activity relationship of 2-oxo- and 2-hydroxycycloalkylsulfonamides” (J Agric Food Chem, 2010).
In brackets after ≈: the same amount, converted by molar mass.

Columns and labels:
Botrytis cinerea [1] = test: Fungicidal activity against Botryotinia fuckeliana assessed as inhibition of mycelial growth; format: functional, organism-based
Botrytis cinerea [2] = test: Fungicidal activity against Botryotinia fuckeliana assessed as inhibition spore germination; format: functional, organism-based
Procedure, shortened: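 Conidial germination on microscope slides: B. cinerea conidia about 2×10⁵ spores/mL in 0.05% Tween 80; acetone stock (5000 μg/mL) diluted in suspension to final 200, 50, 12.5, 3.12, 0.78 μg/mL. 30 μL on concave slide, humid chamber 23 °C, 100% RH, 8 h; germinated conidia counted in five fields. Three replicates; procymidone positive control.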

Botrytis cinerea [3] = test: Fungicidal activity against Botryotinia fuckeliana grown on compound pre-treated cucumber leaves assessed as control efficiency against gray mold disease on leaves at 125 ug/mL; format: functional
Procedure, shortened: (§1)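 Cucumber leaves sprayed with formulation diluted in water (500, 125, 31.25 μg/mL), air-dried, then upper surface inoculated with 6 mm plugs of B. cinerea Pers. maintained on PDA. Disease spot diameter measured; control efficiency from inhibition-rate equation. Procedure repeated 3 times, 9 replicates; procymidone and pyrimethanil (95%) positive controls.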

Botrytis cinerea [4] = test: Fungicidal activity against Botryotinia fuckeliana grown on compound pre-treated cucumber leaves assessed as control efficiency against gray mold disease on leaves at 31.25 ug/mL; format: functional; procedure, shortened: as §1
Botrytis cinerea [5] = test: Fungicidal activity against Botryotinia fuckeliana grown on compound pre-treated cucumber leaves assessed as control efficiency against gray mold disease on leaves at 500 ug/mL; format: functional; procedure, shortened: as §1
Botrytis cinerea [6] = test: Potency index, ratio of EC80 for procymidone to EC80 for test compound against Botryotinia fuckeliana assessed as inhibition of mycelial growth; format: functional

With `O=S(=O)(Nc1ccccc1)C1CCCCC1O` (configuration not stated) the EC50 (Botrytis cinerea [1]) was 22.9 µg/mL (≈ 89.7 µM) and the EC80 (Botrytis cinerea [1]) was 443 µg/mL (≈ 1740 µM).

Compound `Cc1ccc(NS(=O)(=O)C2CCCCC2O)cc1` (configuration not stated) has an EC50 (Botrytis cinerea [1]) of 18 µg/mL (≈ 66.9 µM) and an EC80 (Botrytis cinerea [1]) of 65.4 µg/mL (≈ 243 µM).

With `Cc1ccc(NS(=O)(=O)C2CCCCC2O)c(C)c1` (configuration not stated) the EC50 (Botrytis cinerea [1]) was 21.5 µg/mL (≈ 75.8 µM) and the EC80 (Botrytis cinerea [1]) was 332 µg/mL (≈ 1170 µM).

Compound `CCc1cccc(C)c1NS(=O)(=O)C1CCCCC1O` (configuration not stated) has an EC50 (Botrytis cinerea [1]) of 105 µg/mL (≈ 352 µM) and an EC80 (Botrytis cinerea [1]) of over 10000 µg/mL.

`COc1ccc(OC)c(NS(=O)(=O)C2CCCCC2O)c1` (configuration not stated) was tested, and the EC50 (Botrytis cinerea [1]) was 22.3 µg/mL (≈ 70.7 µM) and the EC80 (Botrytis cinerea [1]) was 181 µg/mL (≈ 575 µM).

In the case of `Cc1cc(F)ccc1NS(=O)(=O)C1CCCCC1O` (configuration not stated), the EC50 (Botrytis cinerea [1]) is reported as 34.1 µg/mL (≈ 119 µM) and the EC80 (Botrytis cinerea [1]) is reported as 310 µg/mL (≈ 1080 µM).

For `O=S(=O)(Nc1ccccc1F)C1CCCCC1O` (configuration not stated), the EC50 (Botrytis cinerea [1]) was 24 µg/mL (≈ 87.8 µM) and the EC80 (Botrytis cinerea [1]) was 84.2 µg/mL (≈ 308 µM).

For `O=S(=O)(Nc1ccccc1Cl)C1CCCCC1O` (configuration not stated), the EC50 (Botrytis cinerea [1]) was 75.6 µg/mL (≈ 261 µM) and the EC80 (Botrytis cinerea [1]) was over 10000 µg/mL.

Compound `O=S(=O)(Nc1ccccc1Br)C1CCCCC1O` (configuration not stated) has an EC50 (Botrytis cinerea [1]) of 11 µg/mL (≈ 32.9 µM) and an EC80 (Botrytis cinerea [1]) of 250 µg/mL (≈ 749 µM).

`O=S(=O)(Nc1ccc(Cl)cc1)C1CCCCC1O` (configuration not stated) was tested, and the EC50 (Botrytis cinerea [1]) was 7.38 µg/mL (≈ 25.5 µM) and the EC80 (Botrytis cinerea [1]) was 86.5 µg/mL (≈ 298 µM).

Work on `O=S(=O)(Nc1ccc(Br)cc1)C1CCCCC1O` (configuration not stated) yielded an EC50 (Botrytis cinerea [1]) of 7.07 µg/mL (≈ 21.2 µM) and an EC80 (Botrytis cinerea [1]) of 21.4 µg/mL (≈ 64 µM).

`O=S(=O)(Nc1ccc(C(F)(F)F)cc1)C1CCCCC1O` (configuration not stated) was tested, and the EC50 (Botrytis cinerea [1]) was 8.79 µg/mL (≈ 27.2 µM) and the EC80 (Botrytis cinerea [1]) was 65.9 µg/mL (≈ 204 µM).

With `O=S(=O)(Nc1ccc(Cl)cc1Cl)C1CCCCC1O` (configuration not stated) the EC50 (Botrytis cinerea [1]) was 53.2 µg/mL (≈ 164 µM) and the EC80 (Botrytis cinerea [1]) was 518 µg/mL (≈ 1600 µM).

In the case of `O=S(=O)(Nc1ccc(Cl)c(Cl)c1)C1CCCCC1O` (configuration not stated), the EC50 (Botrytis cinerea [1]) is reported as 7.8 µg/mL (≈ 24.1 µM) and the EC80 (Botrytis cinerea [1]) is reported as 25.5 µg/mL (≈ 78.6 µM).

`O=S(=O)(Nc1cc(C(F)(F)F)ccc1C(F)(F)F)C1CCCCC1O` (configuration not stated) showed an EC50 (Botrytis cinerea [1]) of 2.53 µg/mL (≈ 6.47 µM) and an EC80 (Botrytis cinerea [1]) of 16 µg/mL (≈ 40.9 µM).

Compound `O=S(=O)(Nc1cc(C(F)(F)F)cc(C(F)(F)F)c1)C1CCCCC1O` (configuration not stated) has an EC50 (Botrytis cinerea [1]) of 4.44 µg/mL (≈ 11.3 µM) and an EC80 (Botrytis cinerea [1]) of 14.6 µg/mL (≈ 37.4 µM).

Work on `O=S(=O)(Nc1ccc(Cl)cc1C(F)(F)F)C1CCCC1O` (configuration not stated) yielded an EC50 (Botrytis cinerea [2]) of 5.29 µg/mL (≈ 15.4 µM), an EC80 (Botrytis cinerea [2]) of 43 µg/mL (≈ 125 µM) and an Efficacy (Botrytis cinerea [3]) of 68.9%. It also gave an EC50 (Botrytis cinerea [1]) of 36.4 µg/mL (≈ 106 µM), an EC80 (Botrytis cinerea [1]) of 64.4 µg/mL (≈ 187 µM) and an Efficacy (Botrytis cinerea [4]) of 62.44%. It also gave an Efficacy (Botrytis cinerea [5]) of 81.12%.

For `O=S(=O)(Nc1ccc(Cl)cc1C(F)(F)F)C1CCCCC1O` (configuration not stated), the EC50 (Botrytis cinerea [2]) was 40.1 µg/mL (≈ 112 µM), the EC80 (Botrytis cinerea [2]) was 260 µg/mL (≈ 727 µM) and the Efficacy (Botrytis cinerea [3]) was 72.42%. It also gave an EC50 (Botrytis cinerea [1]) of 3.37 µg/mL (≈ 9.42 µM), an EC80 (Botrytis cinerea [1]) of 14.3 µg/mL (≈ 39.9 µM) and an Efficacy (Botrytis cinerea [4]) of 53.05%. The Efficacy (Botrytis cinerea [5]) was 93.54%.

In the case of `O=S(=O)(Nc1ccc(Cl)cc1C(F)(F)F)C1CCCCCC1O` (configuration not stated), the EC50 (Botrytis cinerea [2]) is reported as 77 µg/mL (≈ 207 µM), the EC80 (Botrytis cinerea [2]) is reported as over 1000 µg/mL and the Efficacy (Botrytis cinerea [3]) is reported as 92.67%. The EC50 (Botrytis cinerea [1]) was 0.85 µg/mL (≈ 2.29 µM), the EC80 (Botrytis cinerea [1]) was 5.27 µg/mL (≈ 14.2 µM) and the Efficacy (Botrytis cinerea [4]) was 74.77%. For the same compound, the Efficacy (Botrytis cinerea [5]) was 95.01%.

`O=S(=O)(Nc1ccc(Cl)cc1C(F)(F)F)C1CCCCCCC1O` (configuration not stated) showed a Ratio (Botrytis cinerea [6]) of 1.18, an EC50 (Botrytis cinerea [2]) of 23.6 µg/mL (≈ 61.2 µM) and an EC80 (Botrytis cinerea [2]) of 693 µg/mL (≈ 1800 µM). The Efficacy (Botrytis cinerea [3]) was 93.55%, the EC50 (Botrytis cinerea [1]) was 1.09 µg/mL (≈ 2.83 µM) and the EC80 (Botrytis cinerea [1]) was 2.5 µg/mL (≈ 6.48 µM). The Efficacy (Botrytis cinerea [4]) was 91.49% and the Efficacy (Botrytis cinerea [5]) was 94.42%.

`O=S(=O)(Nc1ccc(Cl)cc1C(F)(F)F)C1CCCCCCCCCCC1O` (configuration not stated) was tested, and the EC50 (Botrytis cinerea [2]) was 420 µg/mL (≈ 950 µM), the EC80 (Botrytis cinerea [2]) was over 1000 µg/mL and the Efficacy (Botrytis cinerea [3]) was 15.49%. It also gave an EC50 (Botrytis cinerea [1]) of 5.72 µg/mL (≈ 12.9 µM), an EC80 (Botrytis cinerea [1]) of 49.4 µg/mL (≈ 112 µM) and an Efficacy (Botrytis cinerea [4]) of 8.45%. For the same compound, the Efficacy (Botrytis cinerea [5]) was 26.06%.

With `O=C1CCCC1S(=O)(=O)Nc1ccc(Cl)cc1C(F)(F)F` (configuration not stated) the EC50 (Botrytis cinerea [2]) was 4.21 µg/mL (≈ 12.3 µM), the EC80 (Botrytis cinerea [2]) was 227 µg/mL (≈ 663 µM) and the Efficacy (Botrytis cinerea [3]) was 72.42%. It also gave an EC50 (Botrytis cinerea [1]) of 2.5 µg/mL (≈ 7.32 µM), an EC80 (Botrytis cinerea [1]) of 15.1 µg/mL (≈ 44.1 µM) and an Efficacy (Botrytis cinerea [4]) of 60.68%. For the same compound, the Efficacy (Botrytis cinerea [5]) was 74.77%.

`O=C1CCCCCC1S(=O)(=O)Nc1ccc(Cl)cc1C(F)(F)F` (configuration not stated) was tested, and the EC50 (Botrytis cinerea [2]) was 18.1 µg/mL (≈ 48.9 µM), the EC80 (Botrytis cinerea [2]) was 388 µg/mL (≈ 1050 µM) and the Efficacy (Botrytis cinerea [3]) was 21.95%. For the same compound, the EC50 (Botrytis cinerea [1]) was 0.8 µg/mL (≈ 2.16 µM), the EC80 (Botrytis cinerea [1]) was 3.7 µg/mL (≈ 10 µM) and the Efficacy (Botrytis cinerea [4]) was 11.97%. For the same compound, the Efficacy (Botrytis cinerea [5]) was 49.53%.

`O=C1CCCCCCC1S(=O)(=O)Nc1ccc(Cl)cc1C(F)(F)F` (configuration not stated) gave a Ratio (Botrytis cinerea [6]) of 1.03, an EC50 (Botrytis cinerea [2]) of 19 µg/mL (≈ 49.4 µM) and an EC80 (Botrytis cinerea [2]) of 549 µg/mL (≈ 1430 µM). For the same compound, the Efficacy (Botrytis cinerea [3]) was 67.14%, the EC50 (Botrytis cinerea [1]) was 1.22 µg/mL (≈ 3.18 µM) and the EC80 (Botrytis cinerea [1]) was 2.88 µg/mL (≈ 7.5 µM). For the same compound, the Efficacy (Botrytis cinerea [4]) was 64.79% and the Efficacy (Botrytis cinerea [5]) was 67.72%.

`O=C1CCCCCCCCCCC1S(=O)(=O)Nc1ccc(Cl)cc1C(F)(F)F` (configuration not stated) showed an EC50 (Botrytis cinerea [2]) of 3.24 µg/mL (≈ 7.36 µM), an EC80 (Botrytis cinerea [2]) of 115 µg/mL (≈ 260 µM) and an Efficacy (Botrytis cinerea [3]) of 95.6%. For the same compound, the EC50 (Botrytis cinerea [1]) was 1.94 µg/mL (≈ 4.41 µM), the EC80 (Botrytis cinerea [1]) was 39.8 µg/mL (≈ 90.5 µM) and the Efficacy (Botrytis cinerea [4]) was 82.98%. For the same compound, the Efficacy (Botrytis cinerea [5]) was 97.07%.

In the case of `O=C1CCCCC1S(=O)(=O)Nc1ccc(Cl)cc1C(F)(F)F` (configuration not stated), the EC50 (Botrytis cinerea [2]) is reported as 4.21 µg/mL (≈ 11.8 µM), the EC80 (Botrytis cinerea [2]) is reported as 124 µg/mL (≈ 349 µM) and the Efficacy (Botrytis cinerea [3]) is reported as 20.78%. The EC50 (Botrytis cinerea [1]) was 2.16 µg/mL (≈ 6.07 µM), the EC80 (Botrytis cinerea [1]) was 5.2 µg/mL (≈ 14.6 µM) and the Efficacy (Botrytis cinerea [4]) was 16.08%. It also gave an Efficacy (Botrytis cinerea [5]) of 28.99%.

Compound `CC12CC1(C)C(=O)N(c1cc(Cl)cc(Cl)c1)C2=O` (configuration not stated) [PROCYMIDONE] has an Efficacy (Botrytis cinerea [3]) of 73.59%, an EC50 (Botrytis cinerea [1]) of 0.99 µg/mL (≈ 3.48 µM) and an EC80 (Botrytis cinerea [1]) of 2.96 µg/mL (≈ 10.4 µM). The Efficacy (Botrytis cinerea [4]) was 61.27% and the Efficacy (Botrytis cinerea [5]) was 91.78%.

Work on `Cc1cc(C)nc(Nc2ccccc2)n1` [PYRIMETHANIL] yielded an Efficacy (Botrytis cinerea [3]) of 82.98%, an Efficacy (Botrytis cinerea [4]) of 76.53% and an Efficacy (Botrytis cinerea [5]) of 100%.
